Test results as given in ChEMBL document CHEMBL4152192, “Synthesis and anticancer activity evaluation of novel azacalix[2]arene[2]pyrimidines” (Eur J Med Chem, 2018).

Columns and labels:
[1] = system: A549; assay: Antiproliferative activity against human A549 cells after 72 hrs by CCK-8 assay; format: functional, cell-based; settings: A549, 72 h
Outline: (§1)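 Cells seeded at 5 × 10³/well; A549, MCF7 and SH-SY5Y grown in DMEM, CNE and L-02 in RPMI-1640 (10% FBS, pen/strep, 37 °C, 5% CO₂). Compounds in DMSO, diluted in medium; 72 h exposure versus DMSO vehicle. CCK-8 absorbance read at 450 nm; viability taken as treated/control absorbance, IC₅₀ from curve fit. Triplicate wells, three independent experiments.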

[2] = system: SH-SY5Y; assay: Antiproliferative activity against human SH-SY5Y cells after 72 hrs by CCK-8 assay; format: functional, cell-based; outline: as §1
[3] = system: MCF7; assay: Antiproliferative activity against human MCF7 cells after 72 hrs by CCK-8 assay; format: functional, cell-based; settings: MCF7, 72 h; outline: as §1
[4] = system: CNE; assay: Antiproliferative activity against human CNE cells after 72 hrs by CCK-8 assay; format: functional, cell-based; outline: as §1
[5] = system: L02; assay: Antiproliferative activity against human L02 cells after 72 hrs by CCK-8 assay; format: cell-based; settings: L02, 72 h; outline: as §1

## FC(F)(F)c1cc2cc(c1)Nc1nccc(n1)Nc1cc(cc(C(F)(F)F)c1)Nc1nccc(n1)N2
[1]
  IC50: 2.05 µM
[2]
  IC50: 1.43 µM
[3]
  IC50: 5.38 µM
[4]
  IC50: 15.6 µM
[5]
  IC50: 20.4 µM

## Fc1cnc2nc1Nc1cccc(c1)Nc1ncc(F)c(n1)Nc1cccc(c1)N2
[1]
  IC50: > 50 µM
[2]
  IC50: > 50 µM
[3]
  IC50: > 50 µM
[4]
  IC50: > 50 µM
[5]
  IC50: > 50 µM

## FC(F)(F)c1cc2cc(c1)Nc1nc(ncc1Cl)Nc1cc(cc(C(F)(F)F)c1)Nc1nc(ncc1Cl)N2
[1]
  IC50: > 50 µM
[2]
  IC50: > 50 µM
[3]
  IC50: > 50 µM
[4]
  IC50: > 50 µM
[5]
  IC50: > 50 µM

## COc1cnc2nc1Nc1cc(cc(N3CCCC3)c1)Nc1ncc(OC)c(n1)Nc1cc(cc(N3CCCC3)c1)N2
[1]
  IC50: 1.6 µM
[2]
  IC50: 2.05 µM
[3]
  IC50: 1.45 µM
[4]
  IC50: 35.7 µM
[5]
  IC50: 15.8 µM

## Cc1cnc2nc1Nc1cc(cc(N3CCOCC3)c1)Nc1ncc(C)c(n1)Nc1cc(cc(N3CCOCC3)c1)N2
[1]
  IC50: > 50 µM
[2]
  IC50: > 50 µM
[3]
  IC50: > 50 µM
[4]
  IC50: > 50 µM
[5]
  IC50: > 50 µM

## Fc1cnc2nc1Nc1cccc(c1)Nc1ncc(Cl)c(n1)Nc1cccc(c1)N2
[1]
  IC50: > 50 µM
[2]
  IC50: > 50 µM
[3]
  IC50: > 50 µM
[4]
  IC50: > 50 µM
[5]
  IC50: > 50 µM

## Brc1cc2cc(c1)Nc1nccc(n1)Nc1cc(Br)cc(c1)Nc1nccc(n1)N2
[1]
  IC50: 6.55 µM
[2]
  IC50: 2.96 µM
[3]
  IC50: 9.24 µM
[4]
  IC50: > 50 µM
[5]
  IC50: 47.9 µM

## COc1cnc2nc1Nc1cc(cc(N3CCOCC3)c1)Nc1ncc(OC)c(n1)Nc1cc(cc(N3CCOCC3)c1)N2
[1]
  IC50: > 50 µM
[2]
  IC50: > 50 µM
[3]
  IC50: > 50 µM
[4]
  IC50: > 50 µM
[5]
  IC50: > 50 µM

## COc1cnc2nc1Nc1cc(cc(C(F)(F)F)c1)Nc1ncc(OC)c(n1)Nc1cc(cc(C(F)(F)F)c1)N2
[1]
  IC50: > 50 µM
[2]
  IC50: > 50 µM
[3]
  IC50: > 50 µM
[4]
  IC50: > 50 µM
[5]
  IC50: > 50 µM

## CC(C)S(=O)(=O)c1ccc2cc1Nc1ncc(Cl)c(n1)Nc1ccc(S(=O)(=O)C(C)C)c(c1)Nc1ncc(Cl)c(n1)N2
[1]
  IC50: > 50 µM
[2]
  IC50: > 50 µM
[3]
  IC50: > 50 µM
[4]
  IC50: > 50 µM
[5]
  IC50: > 50 µM

## Cc1cnc2nc1Nc1cccc(c1)Nc1ncc(C)c(n1)Nc1cccc(c1)N2
[1]
  IC50: 7.42 µM
[2]
  IC50: 17.5 µM
[3]
  IC50: 18.8 µM
[4]
  IC50: 23.7 µM
[5]
  IC50: 9.89 µM
